ChEMBL document CHEMBL5543170, “Identification of Potent and Selective Inhibitors of Acanthamoeba: Structural Insights into Sterol 14α-Demethylase as a Key Drug Target” (J Med Chem, 2024)
The source made the active and inactive calls. No cut-off for these calls is given here.

Experiments:
Acanthamoeba castellanii [1] = test: Catalytic inhibition of Acanthamoeba castellanii CYP51 expressed in Escherichia coli HMS-174 (DE3) cells assessed as inhibition of substrate induced 14alpha-demthylation using obtusifoliol as substrate at […] incubated for 1 hr in presence of NADPH-CYP450 reductase by RP-HPLC analysis relative to control; conditions: dose 1.5 µM
Acanthamoeba polyphaga = test: Anti-amoebic activity against Acanthamoeba polyphaga ATCC 30461 assessed as inhibition of amoebic growth incubated for 48 hrs by resazurin dye based microtiter plate analysis; format: functional
Summary of the method: (§1)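 Trophozoites kept axenically in PYG medium at 28 °C, grown to confluence for 48 h, then diluted to 5 × 10^4 trophozoites/mL (1 × 10^4 cells per well). Azoles added from DMSO stocks via PYG to final 0.03125–64 μg/mL (twofold series); 1% DMSO controls. Incubated 48 h at 28 °C, then 0.02% resazurin added for a further 48 h. Purple-to-pink change scored as respiring cells; MIC in triplicate.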

Acanthamoeba castellanii [2] = test: Anti-amoebic activity against Acanthamoeba castellanii ATCC 50491 assessed as inhibition of amoebic growth incubated for 48 hrs by resazurin dye based microtiter plate analysis; format: functional; summary of the method: as §1
[3] = Catalytic inhibition of Acanthamoeba castellanii CYP51 expressed in Escherichia coli HMS-174 (DE3) cells assessed as inhibition of substrate induced 14alpha-demthylation using obtusifoliol as substrate incubated for 1 hr in presence of NADPH-CYP450 reductase by RP-HPLC analysis
Acanthamoeba castellanii [4] = test: Substrate activity at Acanthamoeba castellanii CYP51 expressed in Escherichia coli HMS-174 (DE3) cells assessed as Kcat/Km measured after 20 mins by Michaelis-Menten analysis
Summary of the method: (§2)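 Full-length His6-tagged CYP51, purified by Ni-NTA, Q- and CM-Sepharose, reconstituted with rat CPR (0.5 μM P450, 2 μM CPR), 37 °C. […] Rates as nmol product/min/nmol P450 vs total substrate, fitted to Michaelis–Menten hyperbola; triplicate, mean ± SD.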

Acanthamoeba castellanii [5] = test: Substrate activity at Acanthamoeba castellanii CYP51 expressed in Escherichia coli HMS-174 (DE3) cells assessed as Km measured after 20 mins by Michaelis-Menten analysis; summary of the method: as §2
Acanthamoeba castellanii [6] = test: Substrate activity at Acanthamoeba castellanii CYP51 expressed in Escherichia coli HMS-174 (DE3) cells assessed as Kcat measured after 20 mins by Michaelis-Menten analysis; summary of the method: as §2
[7] = Binding affinity to Acanthamoeba castellanii CYP51 expressed in Escherichia coli HMS-174 (DE3) cells assessed as dissociation constant by UV-Visible spectrophotometry
Acanthamoeba castellanii [8] = test: Substrate activity at Acanthamoeba castellanii CYP51 expressed in Escherichia coli HMS-174 (DE3) cells assessed as Kcat/Km measured after 60 sec by Michaelis-Menten analysis; summary of the method: as §2
Acanthamoeba castellanii [9] = test: Substrate activity at Acanthamoeba castellanii CYP51 expressed in Escherichia coli HMS-174 (DE3) cells assessed as Kcat measured after 60 sec by Michaelis-Menten analysis; summary of the method: as §2
Acanthamoeba castellanii [10] = test: Substrate activity at Acanthamoeba castellanii CYP51 expressed in Escherichia coli HMS-174 (DE3) cells assessed as Km measured after 60 sec by Michaelis-Menten analysis; summary of the method: as §2

| SMILES | inhibition (Acanthamoeba castellanii [1]) | MIC (Acanthamoeba polyphaga) | MIC (Acanthamoeba castellanii [2]) | also measured |
| --- | --- | --- | --- | --- |
| N#Cc1ccc(C(c2ccc(C#N)cc2)n2cncn2)cc1 | inactive |  |  |  |
| CC[C@@H]([C@H](C)O)n1ncn(-c2ccc(N3CCN(c4ccc(OC[C@@H]5CO[C@@](Cn6cncn6)(c6ccc(F)cc6F)C5)cc4)CC3)cc2)c1=O | inactive |  |  |  |
| O=C(N[C@@H](Cn1ccnc1)c1ccc(Cl)cc1Cl)c1ccc(-c2nnc(-c3ccccc3)o2)cc1 |  | > 64 µg/mL | 4 µM |  |
| Clc1ccc(COC(Cn2ccnc2)c2ccc(Cl)cc2Cl)c(Cl)c1 (stereo not given) | 25% |  |  |  |
| O[C@@](Cn1cnnn1)(c1ccc(F)cc1F)C(F)(F)c1ccc(-c2ccc(OCC(F)(F)F)cc2)cn1 [OTESECONAZOLE] |  | 0.114 µM | 0.057 µM |  |
| CC(C)(C#N)c1cc(Cn2cncn2)cc(C(C)(C)C#N)c1 | inactive |  |  |  |
| C[C@@H](c1ncncc1F)[C@](O)(Cn1cncn1)c1ccc(F)cc1F [VORICONAZOLE] | 85% | 0.75 µM | 0.09 µM | IC50 [3]: 0.45 µM |
| N#Cc1ccc(COc2ccc(C#Cc3ccc(C(F)(F)[C@](O)(Cn4cnnn4)c4ccc(F)cc4F)nc3)cc2)cc1 [VT-1598] |  | 0.425 µM | 0.077 µM | IC50 [3]: 0.25 µM |
| CC(=O)N1CCN(c2ccc(OCC3COC(Cn4ccnc4)(c4ccc(Cl)cc4Cl)O3)cc2)CC1 (stereo not given) | inactive |  |  |  |
| O=C(N[C@@H](Cn1ccnc1)c1ccc(-c2ccc(F)cc2)cc1F)c1ccc(-c2nnc(-c3ccccc3)o2)cc1 |  | > 64 µg/mL | > 64 µg/mL |  |
| C[C@@H](c1nc(-c2ccc(C#N)cc2)cs1)[C@](O)(Cn1cncn1)c1ccc(F)cc1F | inactive |  |  |  |
| O=C([C@@H](c1ccc(Cl)cc1)c1cccnc1)N1CCN(c2ccc(C(F)(F)F)cc2)CC1 |  |  |  | IC50 [3]: 5.5 µM |
| CC(C)=CCC[C@@H](C)[C@H]1CC[C@@]2(C)C3=C(CC[C@]12C)[C@@]1(C)CC[C@H](O)C(C)(C)[C@@H]1CC3 [LANOSTEROL] |  |  |  | kcat/Km (Acanthamoeba castellanii [4]): 2000 M⁻¹ s⁻¹; Km (Acanthamoeba castellanii [5]): 52 µM; kcat (Acanthamoeba castellanii [6]): 0.102 s⁻¹; Kd [7]: 1.22 µM |
| Clc1ccccc1C(c1ccccc1)(c1ccccc1)n1ccnc1 | 82% |  |  |  |
| FC(F)(F)c1ccc(N(c2cccnc2)C2CCN(c3ccc(C(F)(F)F)cn3)CC2)cc1 |  |  |  | IC50 [3]: 1.3 µM |
| C=C(CC[C@@H](C)[C@H]1CC[C@@]2(C)C3=C(CC[C@]12C)[C@@]1(C)CC[C@H](O)[C@@H](C)[C@@H]1CC3)C(C)C [OBTUSIFOLIOL] |  |  |  | kcat/Km (Acanthamoeba castellanii [8]): 190000 M⁻¹ s⁻¹; kcat (Acanthamoeba castellanii [9]): 0.513 s⁻¹; Km (Acanthamoeba castellanii [10]): 2.7 µM; Kd [7]: 0.03 µM |
